# Source: ChEMBL document CHEMBL1255284, “Aspergillus section Fumigati: antifungal susceptibility patterns and sequence-based identification” (2008)
# Legend:
# [1] = tested on: Aspergillus lentulus; test: Antimicrobial activity against Aspergillus lentulus isolate CNM-CM-1290 obtained from sputum of patient after 48 hrs by broth microdilution method; format: functional; settings: isolate CNM-CM-1290, 48 h
# In short: (§1)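 CLSI M38-A broth microdilution with modifications: RPMI 1640 with L-glutamine, 2% glucose, buffered to pH 7 with 0.165 M MOPS. Inoculum of 1 × 10^5 to 5 × 10^5 CFU/ml from 3- to 5-day-old cultures. Incubated 35°C, 48 h, humid. Visual reading with a mirror. MIC is complete growth inhibition; echinocandin MEC is hyphal morphological alteration. Azoles 8 to 0.015 μg/ml; others 16 to 0.03 μg/ml.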
# [2] = tested on: Aspergillus lentulus; test: Antimicrobial activity against Aspergillus lentulus isolate CNM-CM-3134 obtained from sputum of patient after 48 hrs by broth microdilution method; format: functional; settings: isolate CNM-CM-3134, 48 h; in short: as §1
# [3] = tested on: Aspergillus lentulus; test: Antimicrobial activity against Aspergillus lentulus isolate CNM-CM-3364 obtained from bronchoalveolar lavage fluid of patient after 48 hrs by broth microdilution method; format: functional; settings: isolate CNM-CM-3364, Lung; in short: as §1
# [4] = tested on: Aspergillus lentulus; test: Antimicrobial activity against Aspergillus lentulus isolate CNM-CM-3537 obtained from sputum of patient after 48 hrs by broth microdilution method; format: functional; settings: isolate CNM-CM-3537, 48 h; in short: as §1
# [5] = tested on: Aspergillus lentulus; test: Antimicrobial activity against Aspergillus lentulus isolate CNM-CM-3538 obtained from sputum of patient after 48 hrs by broth microdilution method; format: functional; settings: isolate CNM-CM-3538, 48 h; in short: as §1
# [6] = tested on: Aspergillus lentulus; test: Antimicrobial activity against Aspergillus lentulus isolate CNM-CM-3583 obtained from sputum of patient after 48 hrs by broth microdilution method; format: functional; settings: isolate CNM-CM-3583, 48 h; in short: as §1
# [7] = tested on: Aspergillus lentulus; test: Antimicrobial activity against Aspergillus lentulus isolate CNM-CM-3599 obtained from sputum of patient after 48 hrs by broth microdilution method; format: functional; settings: isolate CNM-CM-3599, 48 h; in short: as §1
# [8] = tested on: Aspergillus lentulus; test: Antimicrobial activity against Aspergillus lentulus isolate CNM-CM-4330 obtained from sputum of patient after 48 hrs by broth microdilution method; format: functional; settings: isolate CNM-CM-4330, 48 h; in short: as §1
# [9] = tested on: Aspergillus lentulus; test: Antimicrobial activity against Aspergillus lentulus isolate CNM-CM-4370 obtained from sputum of patient after 48 hrs by broth microdilution method; format: functional; settings: isolate CNM-CM-4370, 48 h; in short: as §1
# [10] = tested on: Aspergillus lentulus; test: Antimicrobial activity against Aspergillus lentulus isolate CNM-CM-4387 obtained from sputum of patient after 48 hrs by broth microdilution method; format: functional; settings: isolate CNM-CM-4387, 48 h; in short: as §1
# [11] = tested on: Aspergillus lentulus; test: Antimicrobial activity against Aspergillus lentulus isolate CNM-CM-4415 obtained from sputum of patient after 48 hrs by broth microdilution method; format: functional; settings: isolate CNM-CM-4415, 48 h; in short: as §1
# [12] = tested on: Aspergillus lentulus; test: Antimicrobial activity against Aspergillus lentulus isolate CNM-CM-4420 obtained from nail of patient after 48 hrs by broth microdilution method; format: functional; settings: isolate CNM-CM-4420, 48 h; in short: as §1
# [13] = tested on: Aspergillus lentulus; test: Antimicrobial activity against Aspergillus lentulus isolate CNM-CM-4426 obtained from sputum of patient after 48 hrs by broth microdilution method; format: functional; settings: isolate CNM-CM-4426, 48 h; in short: as §1
# [14] = tested on: Aspergillus lentulus; test: Antimicrobial activity against Aspergillus lentulus isolate CNM-CM-4428 obtained from skin of patient after 48 hrs by broth microdilution method; format: functional; settings: isolate CNM-CM-4428, 48 h; in short: as §1
# [15] = tested on: Aspergillus fumisynnematus; test: Antimicrobial activity against Aspergillus fumisynnematus isolate CNM-CM-4063 obtained from bronchoalveolar aspirate of patient after 48 hrs by broth microdilution method; format: functional; settings: isolate CNM-CM-4063, Lung; in short: as §1
# [16] = tested on: Neosartorya hiratsukae; test: Antimicrobial activity against Neosartorya hiratsukae isolate CNM-CM-3303 obtained from skin of patient after 48 hrs by broth microdilution method; format: functional; settings: Aspergillus hiratsukae, isolate CNM-CM-3303, 48 h; in short: as §1
# [17] = tested on: Neosartorya hiratsukae; test: Antimicrobial activity against Neosartorya hiratsukae isolate CNM-CM-3305 obtained from skin of patient after 48 hrs by broth microdilution method; format: functional; settings: Aspergillus hiratsukae, isolate CNM-CM-3305, 48 h; in short: as §1
# [18] = tested on: Neosartorya hiratsukae; test: Antimicrobial activity against Neosartorya hiratsukae isolate CNM-CM-3764 obtained from oropharyngeal exudate of patient after 48 hrs by broth microdilution method; format: functional; settings: Aspergillus hiratsukae, isolate CNM-CM-3764, 48 h; in short: as §1
# [19] = tested on: Neosartorya hiratsukae; test: Antimicrobial activity against Neosartorya hiratsukae isolate CNM-CM-3740 obtained from oropharyngeal exudate of patient after 48 hrs by broth microdilution method; format: functional; settings: Aspergillus hiratsukae, isolate CNM-CM-3740, 48 h; in short: as §1
# [20] = tested on: Neosartorya hiratsukae; test: Antimicrobial activity against Neosartorya hiratsukae isolate CNM-CM-4328 obtained from cornea of patient after 48 hrs by broth microdilution method; format: functional; settings: Aspergillus hiratsukae, isolate CNM-CM-4328, Cornea; in short: as §1
# [21] = tested on: Neosartorya pseudofischeri; test: Antimicrobial activity against Neosartorya pseudofischeri isolate CNM-CM-3769 obtained from sputum of patient after 48 hrs by broth microdilution method; format: functional; settings: Aspergillus thermomutatus
# In short: (§2)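 CLSI M38-A broth microdilution with modifications: RPMI 1640 with L-glutamine, MOPS-buffered to pH 7, plus 2% glucose. Inoculum 1 × 10^5 to 5 × 10^5 CFU/ml from 3–5-day cultures. Incubated at 35°C for 48 h, humid. Read visually with a mirror. MIC = complete growth inhibition; echinocandin MEC = altered hyphal morphology. QC strain A. fumigatus ATCC 2004305.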
# [22] = tested on: Neosartorya pseudofischeri; test: Antimicrobial activity against Neosartorya pseudofischeri isolate CNM-CM-2270 obtained from sputum of patient after 48 hrs by broth microdilution method; format: functional; settings: Aspergillus thermomutatus, isolate CNM-CM-2270, 48 h; in short: as §2
# [23] = tested on: Neosartorya pseudofischeri; test: Antimicrobial activity against Neosartorya pseudofischeri isolate CNM-CM-4060 obtained from sputum of patient after 48 hrs by broth microdilution method; format: functional; settings: Aspergillus thermomutatus; in short: as §2
# [24] = tested on: Neosartorya pseudofischeri; test: Antimicrobial activity against Neosartorya pseudofischeri isolate CNM-CM-3914 obtained from nail of patient after 48 hrs by broth microdilution method; format: functional; settings: Aspergillus thermomutatus, isolate CNM-CM-3914, 48 h; in short: as §2
# [25] = tested on: Aspergillus viridinutans; test: Antimicrobial activity against Aspergillus viridinutans isolate CNM-CM-3147 obtained from oropharyngeal exudate of patient after 48 hrs by broth microdilution method; format: functional; settings: isolate CNM-CM-3147, 48 h; in short: as §1
# [26] = tested on: Aspergillus viridinutans; test: Antimicrobial activity against Aspergillus viridinutans isolate CNM-CM-4518 obtained from nail of patient after 48 hrs by broth microdilution method; format: functional; settings: isolate CNM-CM-4518, 48 h; in short: as §1
# [27] = tested on: Aspergillus fumigatus; test: Antimicrobial activity against Aspergillus fumigatus ATCC 2004305 after 48 hrs by broth microdilution method; format: functional; settings: ATCC 2004305, 48 h
# [28] = tested on: Aspergillus fumigatiaffinis; test: Antimicrobial activity against Aspergillus fumigatiaffinis isolate CNM-CM-2280 obtained from sputum of patient after 48 hrs by broth microdilution method; settings: isolate CNM-CM-2280, 48 h
# [29] = tested on: Aspergillus fumigatiaffinis; test: Antimicrobial activity against Aspergillus fumigatiaffinis isolate CNM-CM-3227 obtained from bronchoalveolar lavage fluid of patient after 48 hrs by broth microdilution method; settings: isolate CNM-CM-3227, Lung
structure (smiles),measurement,setting,value
C[C@@H]1[C@H](O)[C@@H](C)/C=C/C=C/C=C/C=C/C=C/C=C/C=C/[C@H](O[C@@H]2O[C@H](C)[C@@H](O)[C@H](N)[C@@H]2O)C[C@@H]2O[C@](O)(C[C@@H](O)C[C@@H](O)[C@H](O)CC[C@@H](O)C[C@@H](O)CC(=O)O[C@H]1C)C[C@H](O)[C@H]2C(=O)O [AMPHOTERICIN B],MIC,[1],4.5 µg/mL
same,MIC,[2],10 µg/mL
same,MIC,[3],8.4 µg/mL
same,MIC,[4],7 µg/mL
same,MIC,[5],7.25 µg/mL
same,MIC,[6],8 µg/mL
same,MIC,[7],2.66 µg/mL
same,MIC,[8],8 µg/mL
same,MIC,[9],7.33 µg/mL
same,MIC,[10],6 µg/mL
same,MIC,[11],6 µg/mL
same,MIC,[12],10.7 µg/mL
same,MIC,[13],12 µg/mL
same,MIC,[14],12 µg/mL
same,MIC,[15],1 µg/mL
same,MIC,[16],0.5 µg/mL
same,MIC,[17],0.31 µg/mL
same,MIC,[18],1 µg/mL
same,MIC,[19],0.66 µg/mL
same,MIC,[20],0.75 µg/mL
same,MIC,[21],1 µg/mL
same,MIC,[22],0.17 µg/mL
same,MIC,[23],0.25 µg/mL
same,MIC,[24],0.25 µg/mL
same,MIC,[25],0.58 µg/mL
same,MIC,[26],0.37 µg/mL
same,MIC,[27],0.25 µg/mL
same,MIC,[28],16 µg/mL
same,MIC,[29],8 µg/mL
